Reference: ChEMBL document CHEMBL1143876, “Synthesis, analgesic, anti-inflammatory, and antimicrobial activity of some novel pyrimido[4,5-b]quinolin-4-ones” (2008)

Columns and labels:
Nakaseomyces glabratus = assay: Antimicrobial activity against Candida glabrata at 50 ug/disk after 5 days; format: functional; settings: for zone of inhibition at 50 µg/disc: 120 h, read-out: IZ
Outline: (§1)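 Agar disk diffusion: 5 mm paper disks loaded with 50 µg/disk in DMSO. Inhibition zones read after 24–28 h at 37 °C for bacteria, or 5 days at 28 °C for clinical Candida isolates grown on Sabouraud dextrose agar. Zone graded 6–10 mm slight, 11–15 mm moderate, >15 mm high. Reference disks: nalidixic acid 30 µg, nystatin 100 U.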

Mus musculus [1] = assay: Analgesic activity in Swiss albino mouse assessed as reaction time at 15 mg/kg, po after 30 mins by hot plate test; format: functional
Outline: (§2)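 Mice of both sexes, 25–30 g, on a hot plate at 53 ± 0.5 °C; reaction time taken to hind-paw lick or jump, 60 s cut-off. Baseline read before dosing. Oral dosing in 10% v/v Tween 80 in water: test agents 15 mg/kg, acetylsalicylic acid 100 mg/kg. Re-read at 15, 30, 60 and 90 min; means ± SE.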

Mus musculus [2] = assay: Analgesic activity in Swiss albino mouse assessed as reaction time at 15 mg/kg, po after 60 mins by hot plate test; format: functional; outline: as §2
Mus musculus [3] = assay: Analgesic activity in Swiss albino mouse assessed as reaction time at 15 mg/kg, po after 90 mins by hot plate test; format: functional; outline: as §2
Mus musculus [4] = assay: Analgesic activity against acetic acid-induced abdominal constriction in Swiss albino mouse at 15 mg/kg, po after 20 mins by writhing test; format: functional, Abdomen
Outline: (§3)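 Mice of both sexes, 25–30 g, dosed orally in 10% v/v Tween 80 in water. Test agents were given at 15 mg/kg and acetylsalicylic acid at 100 mg/kg. 30 min later, 0.7% acetic acid (10 ml/kg) ip. Writhes counted over 20 min; six per group. % protection = (control mean − treated mean)/control mean ×100; means ± SE.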

Mus musculus [5] = assay: Analgesic activity against acetic acid-induced abdominal constriction in Swiss albino mouse at 15 mg/kg, po after 20 mins by writhing test relative to acetylsalicylic acid; format: functional, Abdomen; outline: as §3
Escherichia coli [6] = assay: Antimicrobial activity against Escherichia coli at 50 ug/disk after 24 to 28 hrs; format: functional; settings: read-out: IZ; outline: as §1
Klebsiella pneumoniae [7] = assay: Antimicrobial activity against Klebsiella pneumoniae at 50 ug/disk after 24 to 28 hrs; format: functional; settings: read-out: IZ; outline: as §1
Pseudomonas aeruginosa [8] = assay: Antimicrobial activity against Pseudomonas aeruginosa at 50 ug/disk after 24 to 28 hrs; format: functional; settings: read-out: IZ; outline: as §1
Staphylococcus aureus [9] = assay: Antimicrobial activity against Staphylococcus aureus at 50 ug/disk after 24 to 28 hrs; format: functional; settings: read-out: IZ; outline: as §1
Candida albicans [10] = assay: Antimicrobial activity against Candida albicans at 50 ug/disk after 5 days; format: functional; settings: 120 h, read-out: IZ; outline: as §1
Escherichia coli [11] = assay: Antimicrobial activity against Escherichia coli; format: functional
Outline: (§4)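 MIC found by disk diffusion using disks carrying varying amounts of compound per disk, in DMSO. Incubated 24–28 h at 37 °C for bacteria and 5 days at 28 °C for Candida. MIC given in µg/disk.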

Klebsiella pneumoniae [12] = assay: Antimicrobial activity against Klebsiella pneumoniae; format: functional; outline: as §4
Pseudomonas aeruginosa [13] = assay: Antimicrobial activity against Pseudomonas aeruginosa; format: functional; outline: as §4
Staphylococcus aureus [14] = assay: Antimicrobial activity against Staphylococcus aureus; format: functional; outline: as §4
Rattus norvegicus [15] = assay: Antiinflammatory activity against carrageenan-induced paw edema in Sprague-Dawley rat at 15 mg/kg, po after 1 hr; format: functional
Outline: (§5)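 Adult male rats, 150–180 g, six per group. Oral dose 1 h before 0.1 ml 1% carrageenin sc into the left hind footpad: test agents 15 mg/kg as suspension, indomethacin 10 mg/kg; vehicle 10% Tween 80. Paw volume by plethysmometer before injection, then hourly for 4 h. Edema % = (Vt−Vc)/Vc; inhibition % = (Ec−Et)/Ec. Potency taken relative to indomethacin. Means ± SE.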

Rattus norvegicus [16] = assay: Antiinflammatory activity against carrageenan-induced paw edema in Sprague-Dawley rat at 15 mg/kg, po relative to indomethacin after 1 hr; format: functional; outline: as §5
Rattus norvegicus [17] = assay: Antiinflammatory activity against carrageenan-induced paw edema in Sprague-Dawley rat at 15 mg/kg, po after 2 hrs; format: functional; outline: as §5
Rattus norvegicus [18] = assay: Antiinflammatory activity against carrageenan-induced paw edema in Sprague-Dawley rat at 15 mg/kg, po relative to indomethacin after 2 hrs; format: functional; outline: as §5
Rattus norvegicus [19] = assay: Antiinflammatory activity against carrageenan-induced paw edema in Sprague-Dawley rat at 15 mg/kg, po after 3 hrs; format: functional; outline: as §5
Rattus norvegicus [20] = assay: Antiinflammatory activity against carrageenan-induced paw edema in Sprague-Dawley rat at 15 mg/kg, po relative to indomethacin after 3 hrs; format: functional; outline: as §5
Rattus norvegicus [21] = assay: Antiinflammatory activity against carrageenan-induced paw edema in Sprague-Dawley rat at 15 mg/kg, po after 4 hrs; format: functional; outline: as §5
Rattus norvegicus [22] = assay: Antiinflammatory activity against carrageenan-induced paw edema in Sprague-Dawley rat at 15 mg/kg, po relative to indomethacin after 4 hrs; format: functional; outline: as §5
Candida albicans [23] = assay: Antimicrobial activity against Candida albicans; format: functional; outline: as §4

Compound | Time (Mus musculus [1]) [s] | Time (Mus musculus [2]) [s] | Time (Mus musculus [3]) [s] | Activity (Mus musculus [4]) [%] | Activity (Mus musculus [5]) [%] | zone of inhibition at 50 µg/disc (Escherichia coli [6]) [mm] | zone of inhibition at 50 µg/disc (Klebsiella pneumoniae [7]) [mm] | zone of inhibition at 50 µg/disc (Pseudomonas aeruginosa [8]) [mm] | zone of inhibition at 50 µg/disc (Staphylococcus aureus [9]) [mm] | MIC (Escherichia coli [11]) [µg] | MIC (Klebsiella pneumoniae [12]) [µg] | MIC (Pseudomonas aeruginosa [13]) [µg] | MIC (Staphylococcus aureus [14]) [µg] | further results
NYSTATIN | – | – | – | – | – | – | – | – | – | – | – | – | – | inhibition zone (IZ) (Nakaseomyces glabratus): 19 mm
Cc1cc(C)n(-c2nc3nc4c(c(-c5ccccc5)c3c(=O)[nH]2)CCCC4)n1 | 8.93 | 10.15 | 11.5 | 59.2 | 114.51 | 19 | 20 | 22 | 21 | 30 | 30 | 30 | 30 | zone of inhibition at 50 µg/disc (Candida albicans [10]): 9 mm; zone of inhibition at 50 µg/disc (Nakaseomyces glabratus): 9 mm; inhibition in vivo at 15 mg/kg (Rattus norvegicus [15]): 10.5%; inhibition in vivo at 15 mg/kg (Rattus norvegicus [16]): 14.5%; inhibition in vivo at 15 mg/kg (Rattus norvegicus [17]): 0.9%; inhibition in vivo at 15 mg/kg (Rattus norvegicus [18]): 1.5%; inhibition in vivo at 15 mg/kg (Rattus norvegicus [19]): 0.1%; inhibition in vivo at 15 mg/kg (Rattus norvegicus [20]): 0.1%; inhibition in vivo at 15 mg/kg (Rattus norvegicus [21]): 0.8%; inhibition in vivo at 15 mg/kg (Rattus norvegicus [22]): 1.7%
Nn1c(-c2ccccc2)cn2c(=O)c3c(-c4ccccc4)c4c(nc3nc12)CCCC4 | 9.42 | 11.41 | 10.67 | 37.1 | 71.76 | 21 | 22 | 23 | 19 | 20 | 20 | 20 | 20 | –
Cc1n[nH]c2nc3nc4c(c(-c5ccccc5)c3c(=O)n12)CCCC4 | 8.68 | 8.8 | 10.4 | 5.8 | 11.2 | 20 | 20 | 21 | 21 | 20 | 20 | 20 | 20 | zone of inhibition at 50 µg/disc (Candida albicans [10]): 18 mm; zone of inhibition at 50 µg/disc (Nakaseomyces glabratus): 13 mm; MIC (Candida albicans [23]): 50 µg
O=c1c2c(-c3ccccc3)c3c(nc2nc2n(-c4ccccc4)nc(-c4ccccc4)n12)CCCC3 | 9.84 | 11.62 | 11.88 | 4.6 | 8.89 | – | – | – | – | – | – | – | – | –
O=c1c2c(-c3ccccc3)c3c(nc2nc2[nH]nnn12)CCCC3 | 9.16 | 10.78 | 10.08 | 14 | 27.07 | 18 | 16 | 22 | 17 | 30 | 30 | 30 | 30 | –
CCn1cc(C(=O)O)c(=O)c2ccc(C)nc21 [NALIDIXIC ACID] | – | – | – | – | – | 24 | 25 | 25 | 25 | – | – | – | – | –
